According to ChEMBL document CHEMBL1134364, “Antipsoriatic anthrones with modulated redox properties. 5. Potent inhibition of human keratinocyte growth, induction of keratinocyte differentiation, and reduced membrane damage by novel 10-arylacetyl-1,8-dihydroxy-9(10H)-anthracenones” (J Med Chem, 2001):

Experiments:
[1] = Inhibition of LTB4 biosynthesis in bovine polymorphonuclear leukocytes using nordihydroguaiaretic acid; format: functional, cell-based, Bos taurus
[2] = Concentration required to inhibit 50% growth of HaCaT cells; format: functional, cell-based; details: Homo sapiens
Method in brief: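 HaCaT keratinocytes treated for 48 h. Proliferation read by counting dispersed cells under phase-contrast microscope. Growth inhibition tested for significance against control, N = 3, P < 0.01.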

[3] = Partition coefficient (logP); format: physicochemical; details: octanol/water
[4] = (§1) Cytotoxic activity of LDH(mu) release in HaCaT cells was measured after treatment with 2 uM of the compound; format: functional, Homo sapiens
Method in brief: (§2)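 HaCaT cells treated with 2 µM compound. Membrane damage read as lactate dehydrogenase activity (mU) released into the culture medium. N = 3, SD < 10%.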

[5] = Deoxyribose degradation activity was measured as hydroxyl radical formation
[6] = Induction of Keratinocyte Differentiation in cross-linked envelope assay at 10 uM expressed as difference of the amount of cross-linked protein as a measure of HaCaT keratinocyte differentiation; format: functional, Homo sapiens
Method in brief: (§3)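 HaCaT cultures were 144 h post-confluent; medium replaced, compound added from DMSO stocks diluted in DMEM (final DMSO 0.2%), controls DMSO or medium alone, 48 h. Cells were detached with trypsin/EDTA, lysed in SDS/β-ME, dot-blotted, TCA-heated, Coomassie-stained and scanned. Value is cross-linked protein minus vehicle, per mg protein (Bradford), mean ± SEM of 3 experiments.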

[7] = (§4) Induction of Keratinocyte Differentiation in cross-linked envelope assay at 5 uM expressed as difference of the amount of cross-linked protein as a measure of HaCaT keratinocyte differentiation; format: functional, Homo sapiens; method in brief: as §3
[8] = Induction of Keratinocyte Differentiation in cross-linked envelope assay at 1 uM expressed as difference of the amount of cross-linked protein as a measure of HaCaT keratinocyte differentiation; format: functional, Homo sapiens; method in brief: as §3
[9] = Cytotoxic activity of LDH(mu) release in HaCaT cells was measured after treatment of 2 uM; format: functional, Homo sapiens; method in brief: as §2
HaCaT = test: as §4; format: cell-based; details: Homo sapiens; method in brief: as §3
[10] = as §1; format: cell-based; details: human; method in brief: as §2

Row | SMILES | IC50 [1] [nM] | logP [3] | Activity [5] | IC50 [2] [nM] | LDH [4] [MU] | Activity [6] | Activity [7] | Activity [8] | LDH [9] [MU] | Activity (ug (mg of protein)-1) (HaCaT) | LDH [10] [MU]
1 | COc1ccc(CC(=O)C2c3cccc(O)c3C(=O)c3c(O)cccc32)cc1O | 8000 | 3.41 |  | 1900 |  |  |  |  |  |  | 
2 | CC(C)(C)c1cc(CC(=O)C2c3cccc(O)c3C(=O)c3c(O)cccc32)cc(C(C)(C)C)c1O |  |  |  | 3000 | 199 |  |  |  |  |  | 
3 | O=C1c2c(O)cccc2C(C(=O)Cc2ccc(Cl)cc2)c2cccc(O)c21 | 1000 | 4.49 | < 0.3 | 2200 |  |  |  |  |  |  | 
4 | O=C1c2c(O)cccc2Cc2cccc(O)c21 [ANTHRALIN] |  |  |  | 700 |  | 5.8 ug (mg of protein)-1 | 4.9 ug (mg of protein)-1 | 3.7 ug (mg of protein)-1 | 294 |  | 
5 | O=C1c2c(O)cccc2C(C(=O)Cc2ccc(O)cc2)c2cccc(O)c21 |  |  |  | 1700 | 173 | 6.2 ug (mg of protein)-1 | 5.1 ug (mg of protein)-1 | 2.5 ug (mg of protein)-1 |  |  | 
6 | COc1ccc(COc2ccc(CC(=O)C3c4cccc(O)c4C(=O)c4c(O)cccc43)cc2)cc1 | 1500 | 4.91 | < 0.3 | 3200 |  |  |  |  |  |  | 
7 | CC(C(=O)C1c2cccc(O)c2C(=O)c2c(O)cccc21)c1ccc(C(=O)c2ccccc2)cc1 (centres undefined) | 9000 | 4.46 | < 0.3 | 900 | 191 |  |  |  |  |  | 
8 | O=C1c2c(O)cccc2C(C(=O)Cc2ccc([N+](=O)[O-])cc2)c2cccc(O)c21 |  |  |  | 4700 | 179 |  |  |  |  |  | 
9 | CC(C)(C)OC(=O)Nc1ccc(CC(=O)C2c3cccc(O)c3C(=O)c3c(O)cccc32)cc1 | 2000 | 4.17 | 0.97 | 1800 |  |  |  |  |  |  | 
10 | N#Cc1ccc(CC(=O)C2c3cccc(O)c3C(=O)c3c(O)cccc32)cc1 | 9000 | 3.58 |  | 3200 |  |  |  |  |  |  | 
11 | O=C1c2ccccc2Cc2ccccc21 [ANTHRONE] |  |  |  |  |  | 0.8 ug (mg of protein)-1 | 0.3 ug (mg of protein)-1 | 0.5 ug (mg of protein)-1 |  |  | 
12 | CSc1ccc(CC(=O)C2c3cccc(O)c3C(=O)c3c(O)cccc32)cc1 | 6000 | 4.42 |  | 1600 |  |  |  |  |  |  | 
13 | Cc1ccc(CC(=O)C2c3cccc(O)c3C(=O)c3c(O)cccc32)cc1 |  | 4.54 |  | 700 | 145 | 5.1 ug (mg of protein)-1 | 4.2 ug (mg of protein)-1 | 2.1 ug (mg of protein)-1 |  |  | 
14 | COc1cccc(COc2ccc(CC(=O)C3c4cccc(O)c4C(=O)c4c(O)cccc43)cc2)c1 | 1000 | 5.19 | < 0.3 | 1000 | 159 |  |  |  |  |  | 
15 | O=C1c2cccc(O)c2C(=O)c2c(O)cccc21 [DANTHRON] |  |  |  |  |  | 0 ug (mg of protein)-1 | -0.1 ug (mg of protein)-1 | 0.6 ug (mg of protein)-1 |  |  | 
16 | O=C1c2c(O)cccc2C(C(=O)Cc2ccc(F)cc2)c2cccc(O)c21 | 11000 | 4.11 | < 0.3 | 2600 |  | 3.5 ug (mg of protein)-1 | 2.4 ug (mg of protein)-1 | 0.6 ug (mg of protein)-1 |  |  | 
17 | O=C1c2c(O)cccc2C(Cc2ccccc2)c2cccc(O)c21 |  |  |  |  |  | 0.9 ug (mg of protein)-1 | -0.8 ug (mg of protein)-1 | -1 ug (mg of protein)-1 |  |  | 
18 | CN(O)C(=O)Cc1ccc(CC(=O)C2c3cccc(O)c3C(=O)c3c(O)cccc32)cc1 | 50 | 3.02 | 0.51 | 700 |  | 6.2 ug (mg of protein)-1 |  | 2.8 ug (mg of protein)-1 |  | 5.5 | 199
19 | O=C1c2c(O)cccc2C(C(=O)Cc2ccc(Br)cc2)c2cccc(O)c21 | 700 | 4.6 | < 0.3 | 2900 |  |  |  |  |  |  | 

The next lines start with results.

Row | IC50 [1] [nM] | logP [3] | Activity [5] | SMILES | IC50 [2] [nM] | LDH [4] [MU] | Activity [6] | Activity [7] | Activity [8] | LDH [9] [MU] | Activity (ug (mg of protein)-1) (HaCaT) | LDH [10] [MU]
20 | 11000 | 4.4 |  | O=C1c2c(O)cccc2C(C(=O)Cc2ccc(C(F)(F)F)cc2)c2cccc(O)c21 | 1600 |  |  |  |  |  |  | 
21 | 600 |  | < 0.3 | O=C1c2c(O)cccc2C(C(=O)Cc2ccc(OCc3ccccc3)cc2)c2cccc(O)c21 | 2400 | 202 |  |  |  |  |  | 
22 | 1000 | 4.51 | < 0.3 | CCOc1ccc(CC(=O)C2c3cccc(O)c3C(=O)c3c(O)cccc32)cc1 | 1700 | 142 |  |  |  |  |  | 
23 | 12000 | 4.07 | < 0.3 | COC(=O)c1ccc(CC(=O)C2c3cccc(O)c3C(=O)c3c(O)cccc32)cc1 | 1800 | 164 |  |  |  |  |  | 
24 | 3000 | 3.91 | 0.45 | O=C1c2c(O)cccc2C(C(=O)Cc2ccccc2Nc2c(Cl)cccc2Cl)c2cccc(O)c21 | 1300 | 247 |  |  |  |  |  | 
25 | 18000 | 4.43 | < 0.3 | CC(C(=O)C1c2cccc(O)c2C(=O)c2c(O)cccc21)c1ccccc1 (centres undefined) | 1000 |  |  |  |  |  |  | 
26 |  | 4.2 |  | COc1ccccc1CC(=O)C1c2cccc(O)c2C(=O)c2c(O)cccc21 | 1600 | 125 |  |  |  |  |  | 
27 | 3000 | 2.84 | 0.93 | O=C(O)Cc1ccc(CC(=O)C2c3cccc(O)c3C(=O)c3c(O)cccc32)cc1 | 1700 |  |  |  |  |  |  | 
28 | 7000 | 5.02 | < 0.3 | O=C1c2c(O)cccc2C(C(=O)Cc2ccc(-c3ccccc3)cc2)c2cccc(O)c21 | 2200 |  | 4.6 ug (mg of protein)-1 | 3.8 ug (mg of protein)-1 | 1.8 ug (mg of protein)-1 |  |  | 
29 | 9000 | 3.77 | < 0.3 | O=C1c2c(O)cccc2C(C(=O)Cc2c[nH]c3ccccc23)c2cccc(O)c21 | 800 | 174 | 6.2 ug (mg of protein)-1 | 4.9 ug (mg of protein)-1 | 1.8 ug (mg of protein)-1 |  |  | 
30 | 15000 | 4.59 | < 0.3 | CC(C)Oc1ccc(CC(=O)C2c3cccc(O)c3C(=O)c3c(O)cccc32)cc1 | 1800 |  |  |  |  |  |  | 
31 | 500 |  |  | COc1ccc(CC(=O)C2c3cccc(O)c3C(=O)c3c(O)cccc32)cc1 | 1100 | 143 | 5.8 ug (mg of protein)-1 | 5.3 ug (mg of protein)-1 | 2.3 ug (mg of protein)-1 |  |  | 
32 | 1000 | 4.06 | < 0.3 | O=C1c2c(O)cccc2C(C(=O)Cc2ccc3c(c2)OCO3)c2cccc(O)c21 | 3300 |  |  |  |  |  |  | 
33 |  | 5.57 |  | CC(C)Cc1ccc(C(C)C(=O)C2c3cccc(O)c3C(=O)c3c(O)cccc32)cc1 (centres undefined) | 3500 |  |  |  |  |  |  | 
34 | 22000 | 3.77 | 0.86 | COc1ccc(CC(=O)C2c3cccc(O)c3C(=O)c3c(O)cccc32)cc1OC | 4200 |  |  |  |  |  |  | 
35 | 6000 | 4.34 | < 0.3 | CCOC(=O)c1ccc(CC(=O)C2c3cccc(O)c3C(=O)c3c(O)cccc32)cc1 | 1300 |  |  |  |  |  |  | 
36 | 1500 | 4.8 | < 0.3 | O=C1c2c(O)cccc2C(C(=O)Cc2ccc(I)cc2)c2cccc(O)c21 | 3100 |  |  |  |  |  |  | 
37 | 1000 | 3.29 | 1.43 | Nc1ccc(CC(=O)C2c3cccc(O)c3C(=O)c3c(O)cccc32)cc1 | 1200 |  | 6.6 ug (mg of protein)-1 | 6 ug (mg of protein)-1 | 0 ug (mg of protein)-1 |  |  | 
38 | 1500 | 5.41 | < 0.3 | CCCCOc1ccc(CC(=O)C2c3cccc(O)c3C(=O)c3c(O)cccc32)cc1 | 1200 |  | 3.4 ug (mg of protein)-1 | 3.4 ug (mg of protein)-1 | 2.5 ug (mg of protein)-1 |  |  | 
39 | 3000 | 4.16 | < 0.3 | COc1cccc(CC(=O)C2c3cccc(O)c3C(=O)c3c(O)cccc32)c1 | 2700 |  |  |  |  |  |  | 
40 | 6000 | 4.42 |  | CN(C)c1ccc(CC(=O)C2c3cccc(O)c3C(=O)c3c(O)cccc32)cc1 | 1300 |  |  |  |  |  |  | 
41 | 9000 | 4.74 |  | O=C1c2c(O)cccc2C(C(=O)Cc2ccc(Cl)c(Cl)c2)c2cccc(O)c21 | 1200 |  |  |  |  |  |  | 
42 | 1000 | 4.97 | < 0.3 | CCCOc1ccc(CC(=O)C2c3cccc(O)c3C(=O)c3c(O)cccc32)cc1 | 1600 | 132 |  |  |  |  |  | 
